# Assay outcomes (PubChem)
# TRPC6 inh: inhibitors of mouse TRPC6 channel. HEK293-TRPC6, membrane potential dye, ACh-evoked depolarization; stronger effect = lower value. B-score at 10 µM. 310,000 compounds, 1.1% hits;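 active means B-score under library mean minus 3 SD, initial fluorescence not abnormally high, positive integrated signal ratio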;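 further: B-score derived from integrated fluorescence ratio over the kinetic read; more negative B-score means stronger inhibition of depolarization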
# TRPC6 activator: activators of mouse TRPC6 channel | Q61143 | HEK293-TRPC6 membrane potential dye fluorescence; stronger effect = higher value | B-score at 10 µM | 310,000 compounds, 0.13% hits;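 active means B-score of the integrated fluorescence ratio above library mean plus 3 SD, and starting fluorescence ratio within library mean plus 5 SD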;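 further: higher score means more depolarization so channel activation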
# TRPC4 PAM: allosteric potentiators of mouse TRPC4 channel; Q9QUQ5; HEK293 TRPC4beta/mu-opioid, DAMGO EC20, Fluo-4 Ca2+ flux; stronger effect = higher value; B-score at 10 µM; 310,000 compounds, 0.42% hits;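 active means B-score of calcium response area above 5 SD of library B-scores, with initial fluorescence ratio within 5 SD of library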;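 further: B-score of integrated fluorescence ratio over time as area under calcium response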
# Target sequence (Q9QUQ5 whole entry, looked up): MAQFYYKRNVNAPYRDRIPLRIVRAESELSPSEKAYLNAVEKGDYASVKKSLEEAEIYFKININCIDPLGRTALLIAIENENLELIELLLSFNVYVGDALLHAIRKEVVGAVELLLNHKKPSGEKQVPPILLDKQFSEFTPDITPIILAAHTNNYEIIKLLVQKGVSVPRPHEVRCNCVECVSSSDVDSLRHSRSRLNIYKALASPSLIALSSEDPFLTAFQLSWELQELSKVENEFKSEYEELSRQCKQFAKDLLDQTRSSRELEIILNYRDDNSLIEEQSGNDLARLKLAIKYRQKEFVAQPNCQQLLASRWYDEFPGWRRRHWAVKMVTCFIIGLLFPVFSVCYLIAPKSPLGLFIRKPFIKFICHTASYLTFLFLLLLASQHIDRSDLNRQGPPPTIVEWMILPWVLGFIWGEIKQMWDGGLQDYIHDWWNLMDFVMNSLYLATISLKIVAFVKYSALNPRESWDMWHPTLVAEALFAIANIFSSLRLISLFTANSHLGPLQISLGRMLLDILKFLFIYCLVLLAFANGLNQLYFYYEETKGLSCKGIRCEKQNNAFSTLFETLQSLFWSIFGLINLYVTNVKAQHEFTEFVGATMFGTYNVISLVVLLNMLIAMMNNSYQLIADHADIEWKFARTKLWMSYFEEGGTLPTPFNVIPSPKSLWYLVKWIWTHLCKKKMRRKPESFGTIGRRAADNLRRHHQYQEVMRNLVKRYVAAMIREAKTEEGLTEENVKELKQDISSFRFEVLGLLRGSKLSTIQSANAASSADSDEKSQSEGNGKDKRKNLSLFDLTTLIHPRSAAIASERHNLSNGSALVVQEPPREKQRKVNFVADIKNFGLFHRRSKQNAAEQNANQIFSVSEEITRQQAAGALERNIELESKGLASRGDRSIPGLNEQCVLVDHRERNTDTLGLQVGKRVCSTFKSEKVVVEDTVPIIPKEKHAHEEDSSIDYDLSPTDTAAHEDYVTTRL
# TRPC4 agonist: opens the mouse TRPC4 cation channel; Q9QUQ5; HEK293 TRPC4beta/mu-opioid, Fluo4 calcium fluorescence; stronger effect = higher value; B-score at 10 µM; 310,000 compounds, 0.49% hits;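 active means B-score above 5 SD of library B-scores, and initial fluorescence ratio not above library mean plus 5 SD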;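 further: positive B-score marks a calcium rise read as TRPC4 activation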
#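 Technique: kinetic Fluo4 calcium fluorescence; Test system: TRPC4beta and mu-opioid receptor HEK293 stable cells; Measure: B-scored integrated calcium fluorescence ratio; Benchmarks: low control buffer alone, high control maximal DAMGO; Schedule: 45 min room-temperature Fluo4 loading, 110 s read.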
# TRPC4 block: blocks the mouse TRPC4 cation channel; 300,000 compounds, 0.39% hits; HEK293 TRPC4beta/mu-opioid, DAMGO-evoked Fluo4 calcium flux; stronger effect = lower value; B-score at 10 µM; AID 2247;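 active means B-score over 3 SD under the library average, no early fluorescence shift, positive overall ratio signal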
#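 System: stable TRPC4beta/mu-opioid receptor HEK293 cells; Dosing: single-point compound dosing; Measured by: Fluo4 Ca2+ flux fluorescence; Read-out basis: per-well B score of integrated baseline-normalized Fluo4 ratio.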
# TRPC4 spec 2: mouse TRPC4 off-target activity of TRPC6 inhibitors, second screen; inhibition, % at 10 µM; shares compounds with TRPC6 inh; HEK293 TRPC4/MOR, membrane potential dye fluorescence; channel activated by saturating DAMGO dose; 920 compounds, 42% hits;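 active means compounds whose fluorescence signal differed from control wells by over 3 SD, either direction, in both duplicate plates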
# TRPC4 spec: mouse TRPC4 off-target activity of TRPC6 inhibitors | activity change, negative = inhibition, % at 10 µM | 920 compounds, 61% hits | shares compounds with TRPC6 inh | HEK293 TRPC4/mu-opioid, membrane potential fluorescence | AID 2777;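 active means rise or fall in signal beyond 3 SD of buffer-only wells in both replicate plates, either sign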;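 further: integrated kinetic ratio of fluorescence range over baseline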
# HEK293 MPD ctr 2-1: second counter-screen for TRPC6 inhibitors: parental HEK293 cells; shares compounds with TRPC6 inh; parental HEK293 membrane potential dye fluorescence; maximal acetylcholine challenge after compound addition; signal change vs control, % at 10 µM; 920 compounds, 31% hits;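 active means membrane potential signal moving either way by over 3 SD of the maximum-effect control, in both duplicate plates, meaning non-specific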
# HEK293 MPD ctr-1: parental HEK293 nonspecific activity of TRPC6 inhibitors; shares compounds with TRPC6 inh; parental HEK293 membrane potential dye fluorescence; membrane potential signal change, % at 10 µM; 920 compounds, 60% hits;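 active means membrane potential signal shifting up or down by more than 3 SD of buffer-only wells, on both duplicate plates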
# HEK293 MPD ctr-2: parental HEK293 nonspecific activity of TRPC6 modulators; 2,400 compounds, 51% hits; membrane potential dye fluorescence; membrane potential signal change, % at 10 µM; shares compounds with TRPC6 inh;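 active means membrane potential signal moves up or down beyond 5 SD from buffer-only wells, on both duplicate plates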
# HEK293 MPD ctr 2-2: second check of TRPC6 modulator effects in parental HEK293 cells; 2,400 compounds, 14% hits; membrane potential dye fluorescence; after compound, maximal acetylcholine stimulation; inhibition, % at 10 µM; AID 488926; shares compounds with TRPC6 inh;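 active means membrane potential signal drops by more than 5 SD from the mean control signal, in both duplicate plates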;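 further: plate controls were acetylcholine ECmax control wells for no effect and buffer only wells for full effect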
# TRPC4 ctr mod: mouse TRPC4 off-target activity of TRPC6 modulators | shares compounds with TRPC6 inh | HEK293 TRPC4/mu-opioid, membrane potential fluorescence | percent change from control (negative = decrease, positive = increase), % at 10 µM | 2,400 compounds, 69% hits;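 active means membrane potential signal moved up or down beyond 5 SD of buffer control wells, in both duplicate plates, actives on both sides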;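 further: plate controls were assay buffer wells for no effect and DAMGO maximal-effect wells for full effect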
# TRPC4/MOR inh 2: second check of whether TRPC6 modulators also affect mouse TRPC4. shares compounds with TRPC6 inh. HEK293 TRPC4/mu-opioid, membrane potential dye fluorescence; stimulated with maximal-effect DAMGO. inhibition, % at 10 µM. 2,400 compounds, 55% hits;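 active means drop in membrane potential signal beyond 5 SD of the control wells in both duplicate plates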;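 further: TRPC4 counter screen for TRPC6 hits run under conditions tuned for TRPC6 not TRPC4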
# TRPC6 inh conf: confirmation of mouse TRPC6 inhibitors | shares compounds with TRPC6 inh | HEK293-TRPC6, membrane potential dye, ACh-evoked depolarization | inhibition, % at 10 µM | 3,300 compounds, 43% hits;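 active means fluorescence ratio falls more than 5 SD below the full-stimulation control mean, in both duplicate runs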;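 further: integrated fluorescence ratio of peak minus minimum over baseline after agonist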
# TRPC6 act confirm: mouse TRPC6 activator confirmation; shares compounds with TRPC6 inh; HEK293-TRPC6 membrane potential dye fluorescence, FDSS; activation, % at 10 µM; 2,800 compounds, 11% hits; AID 488961;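 active means ratio signal rise beyond 5 SD above unstimulated control wells' mean, seen in both duplicate runs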;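 further: plate controls were buffer EC0 wells for no effect and acetylcholine ECmax response for full effect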
# * hit, by the source's call; i = inactive; . = no result given. Hits are enriched below; roughly 2.3% of the tested compounds scored in any of these assays.
SMILES,TRPC6 inh,TRPC6 activator,TRPC4 PAM,TRPC4 agonist,TRPC4 block,HEK293 MPD ctr-2,HEK293 MPD ctr 2-2,TRPC4 ctr mod,TRPC4/MOR inh 2,TRPC6 inh conf,TRPC6 act confirm,others
COc1ccccc1NC(=O)/C(C#N)=C/c1cccn1C,i,i,i,i,i,.,.,.,.,.,.,
CC1(C)CC(=O)c2c(nc3ccccc3c2N)C1,i,i,i,i,i,.,.,.,.,.,.,
CCc1nnc(NC(=O)CSc2nnc(-c3ccccc3OC)n2-c2ccccc2)s1,i,12*,i,i,i,182%*,i,40%*,i,i,54%*,
COc1ccccc1N1CCN(C(=O)CSc2nc(C)cc(=O)[nH]2)CC1,-6.9*,i,i,i,i,.,.,.,.,i,i,TRPC4 spec 2=i;TRPC4 spec=i;HEK293 MPD ctr 2-1=i;HEK293 MPD ctr-1=i
Cc1ccc(C(=O)Nc2ccc(N3CCN(S(C)(=O)=O)CC3)cc2)cc1C,i,i,i,i,i,.,.,.,.,.,.,
CCCCNC(=O)[C@H]1C[C@H]1[C@@H](O)[C@H](CO)NC(=O)[C@H](Cc1ccccc1)NC(=O)OC(C)(C)C,i,i,i,i,i,.,.,.,.,.,.,
CC1CCCN(C(=O)COC(=O)c2cc(-c3cccs3)nn2-c2ccccc2)C1 (stereo not given),-6.5*,i,i,i,i,113%*,i,18%*,i,50%*,.,
CCOC(=O)c1c(CSc2ccccc2)n(C)c2cc(Br)c(O)c(CN(C)C)c12,-5.9*,i,i,i,i,i,i,i,56%*,44%*,i,
Cc1ccc(NC(=O)CSc2nnc(CNC(=O)c3ccco3)o2)cc1Cl,i,i,i,i,i,.,.,.,.,.,.,
CCCCC(=O)NC(c1ccc(Cl)cc1Cl)c1ccc2cccnc2c1O (stereo not given),-5.2*,i,i,i,i,-154%*,i,-30%*,i,i,i,
CCOCCCNc1nc2nc3ccc(C)cn3c(=O)c2cc1C(=O)NCC1CCCO1 (stereo not given),-5.5*,i,i,i,i,149%*,61%*,24%*,i,i,.,
CC1CC(C)CN(C(=O)c2ccc3c(c2NCCO)C(=O)c2ccccc2C3=O)C1 (stereo not given),-7*,i,i,i,i,-246%*,i,-45%*,80%*,68%*,i,
CCOCCN1CCN(c2c(C)c(C)nc3cc(-c4cc(OC)cc(OC)c4)nn23)CC1,i,i,i,i,i,.,.,.,.,.,.,
COc1ccc(C2CC2/C(=N/O)c2ccccn2)cc1 (stereo not given),i,i,i,i,i,.,.,.,.,.,.,
COc1ccc(C(=O)N[C@H](C(=O)OCc2cc(=O)oc3cc(C)ccc23)C(C)C)cc1,i,i,i,i,i,.,.,.,.,.,.,
O=C(NC1CCCC1)C(c1ccncc1)N(CCCN1CCOCC1)C(=O)c1ccc(-c2ccccc2)[nH]1 (stereo not given),-5.1*,i,i,i,i,i,i,i,36%*,i,i,
CCOCCCNC(=O)CSc1nc2nc(C)c(Cc3ccccc3)c(C)n2n1,i,i,i,i,i,.,.,.,.,.,.,
Cc1ccc(-n2c(-c3cccc(C)c3)n[nH]c2=S)cc1,-18*,i,i,i,i,i,i,i,i,i,i,
CCOc1ccc(NC(=O)C(CC(=O)O)Cc2ccccc2)cc1 (stereo not given),i,i,i,i,i,.,.,.,.,.,.,
O=C(CCS(=O)(=O)c1ccccc1)NCCS(=O)(=O)c1ccccc1,i,i,i,i,i,.,.,.,.,.,.,
CCOC(=O)C1(Cc2ccccc2)CCN(Cc2csc(C(C)=O)c2)CC1,i,i,i,i,i,.,.,.,.,.,.,
CCN(c1ccccc1)S(=O)(=O)c1ccc(C(=O)N(CCCN(C)C)c2nc3cc4c(cc3s2)OCO4)cc1,i,i,i,168*,i,.,.,.,.,.,.,
Cc1ccnc(NC(=O)c2ccc(OCC3CCCO3)cc2)c1 (stereo not given),i,i,i,i,i,.,.,.,.,.,.,
O=P(C(=NCCO)NO)(N1CCOCC1)N1CCOCC1,i,i,i,i,i,.,.,.,.,.,.,
CCOc1ccc(Nc2nc(N)c3ccccc3n2)cc1,i,i,i,i,i,.,.,.,.,.,.,
Cc1cc(OCC(=O)O/N=C(\N)Cc2cccs2)ccc1Br,-9.8*,i,i,i,i,.,.,.,.,i,i,TRPC4 spec 2=i;TRPC4 spec=i;HEK293 MPD ctr 2-1=i;HEK293 MPD ctr-1=i
CC(=O)Nc1ccc(CN2CCC(CO)(CCOc3ccccc3)CC2)cc1,i,i,i,i,i,.,.,.,.,.,.,
CCOC(=O)C1(Cc2cccc(Cl)c2)CCCN(C(=O)CCSC)C1 (stereo not given),-5.3*,i,i,i,i,152%*,i,36%*,i,54%*,.,
COC(=O)c1ccc(CN2CCCC(CCC(=O)NCc3ccc(C)o3)C2)cc1 (stereo not given),-7.9*,i,i,i,i,.,.,.,.,56%*,i,TRPC4 spec 2=i;TRPC4 spec=0.0%*;HEK293 MPD ctr 2-1=i;HEK293 MPD ctr-1=3.2%*
COc1cccc(C(=O)C2CCCN(Cc3cccn3-c3ccccn3)C2)c1 (stereo not given),-5.9*,i,i,i,-7*,146%*,i,14%*,84%*,60%*,.,
